# RGS4 inh = inhibitors of human RGS4. HEK293 M3R/RGS4 inducible, Fluo-4 calcium flux; active compounds read high; triggered by carbachol at its EC20. 310,000 tested, 0.45% active. B-score at 10 µM. P49798;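 active = B-score, a plate-corrected calcium signal, over three deviations above library mean, with baseline fluorescence within five deviations of library mean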;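 also: RGS4 expression induced by doxycycline in cells with stable M3 receptor; B-score is computed from the integrated fluorescence ratio over baseline after carbachol; higher B-score means a larger calcium signal and so more RGS4 inhibition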
# Target sequence (P49798 whole entry, looked up): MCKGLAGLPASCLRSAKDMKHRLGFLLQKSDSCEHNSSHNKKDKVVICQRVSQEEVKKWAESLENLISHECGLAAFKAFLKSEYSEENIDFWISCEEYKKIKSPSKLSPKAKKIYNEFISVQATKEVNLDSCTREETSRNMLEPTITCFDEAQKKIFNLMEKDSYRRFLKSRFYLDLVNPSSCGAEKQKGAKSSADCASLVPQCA
# Hep lipid drop = hepatic lipid droplet formation modulation; AML12 mouse hepatocytes, oleate lipid droplets, BODIPY imaging; inhibition, % at 6.5 µM; 240,000 tested, 0.4% active;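 active = lipid droplet intensity inhibited by at least 50%, with more than 500 cells counted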
#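 Assay system: AML12 hepatocytes (mouse) / Also added: 100 µM oleic acid challenge / Times: overnight treatment with compound plus oleate / Detection: high-content imaging of BODIPY-stained droplets and DAPI nuclei / Evaluation: % inhibition of lipid droplet signal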
# MrgX1 antag = antagonists of human MrgX1 receptor; MRGX1-HEK293 calcium flux, Fluo-4, BAM8-22 antagonism; active compounds read low; B-score at 10 µM; 310,000 tested, 1.3% active; AID 588676;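 active = calcium-response B-score plate-corrected more than 3 library SD below zero, starting fluorescence within 5 deviations, no agonist response on first addition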;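 also: peak minus trough fluorescence over baseline after final BAM8-22 challenge near maximal dose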
# Target sequence (Q96LB2 whole entry, looked up): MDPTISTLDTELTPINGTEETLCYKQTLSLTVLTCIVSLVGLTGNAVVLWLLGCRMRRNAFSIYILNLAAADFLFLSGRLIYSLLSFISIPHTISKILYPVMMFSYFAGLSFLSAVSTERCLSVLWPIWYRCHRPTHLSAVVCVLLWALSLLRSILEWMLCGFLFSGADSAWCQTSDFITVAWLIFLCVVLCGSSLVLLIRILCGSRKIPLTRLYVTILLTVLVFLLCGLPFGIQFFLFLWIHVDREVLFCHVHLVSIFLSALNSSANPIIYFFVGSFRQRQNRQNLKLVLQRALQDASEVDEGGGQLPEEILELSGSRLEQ
# RGS4 act = potentiators or activators of RGS4; HEK293 M3R/inducible RGS4, carbachol calcium flux Fluo4; active compounds read low; AID 463111; 310,000 tested, 0.92% active; B-score at 10 µM;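 active = B-score of the integrated calcium signal more than 4 SD below the library mean, with starting fluorescence not abnormally high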;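 also: negative B-score means reduced calcium response which marks RGS4 activation or potentiation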
#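 Assay system: HEK293 FlpIn-TREx cells, stable M3R, doxycycline-inducible RGS4 / Probe or stimulus: carbachol, ECmax concentration / Times: overnight RGS4 induction, 30 min dye load 37 °C, 20 min compound RT / Signal: kinetic calcium fluorescence imaging with Fluo4-AM dye, 2 µM / Measure: Agonist-evoked peak-minus-minimum fluorescence over baseline, integrated ratio, B score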
# MrgX1 allo act = allosterically activates human MrgX1 receptor signaling. Q96LB2. MrgX1-HEK293, Fluo-4 calcium flux, FDSS; active compounds read high. AID 588675. B-score at 10 µM. 310,000 tested, 0.63% active;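 active = plate-corrected calcium response at least 3 library SD above typical, normal starting fluorescence, not activating the receptor alone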;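 also: compound read alongside a low EC10 to EC30 dose of BAM8-22 agonist; peak minus trough fluorescence over baseline measured at the second addition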
# MrgX1 agonist = activates human MrgX1 receptor signaling; Q96LB2; MrgX1-HEK293 cells, Fluo-4 calcium fluorescence, agonist mode; active compounds read high; B-score at 10 µM; 310,000 tested, 0.44% active;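 active = calcium response B-score plate-corrected fluorescence ratio at least 3 library SD, with starting fluorescence B-score inside 5 SD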
#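 System: HEK293 cells stably expressing human MrgX1 receptor; Dosing: test compound in the initial addition of three; Schedule: overnight plating, then 30 min 37 °C plus 30 min room-temperature dye loading; Detection: kinetic calcium dye fluorescence, Fluo-4 NW; Controls: per-plate positive and negative controls for Z′ factor.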
# RGS4 inh valid = RGS4 inhibitor validation; shares compounds with RGS4 inh; HEK293 M3R/RGS4, carbachol calcium Fluo-4 fluorescence; carbachol added at its EC20; 0 = buffer wells, 100 = carbachol control; calcium response, % at 10 µM; 1,700 tested, 65% active;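 active = duplicate-averaged calcium response above the buffer-only control mean plus 5 SD of those controls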;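 also: integrated fluorescence ratio F max minus min over baseline F0; higher response in RGS4-induced cells means RGS4 inhibition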
# M3R Ca ctr = counter-screen for RGS4 inhibitors: effect in non-induced cells | shares compounds with RGS4 inh | HEK293 M3R non-induced, carbachol calcium Fluo-4; submaximal (EC20) carbachol stimulus; buffer wells 0%, carbachol control wells 100% | activity (percent), % at 10 µM | 1,900 tested, 20% active | AID 493000; call rule not given here;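 also: RGS4 induction absent so cells express M3R without RGS4; higher means more calcium signal and flags a non-specific hit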
# RGS4 inh ctr2 = second counter-screen for RGS4 inhibitors: non-induced cells without carbachol. HEK293 M3R/RGS4 non-induced, Fluo-4 calcium, no carbachol; normalised: buffer wells 0%, carbachol wells 100%. 1,900 tested, 22% active. calcium response (agonist-mode artifact), % at 10 µM. shares compounds with RGS4 inh;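 active = duplicate-averaged calcium rise in uninduced cells above buffer wells' mean plus 5 SD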
# MrgX1 ag confirm = human MrgX1 agonism, re-confirmation screen. shares compounds with MrgX1 agonist. MrgX1-HEK293, Fluo-4 calcium fluorescence, FDSS. activation, % at 10 µM. 600 tested, 78% active;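 active = calcium signal rise, corrected for plate position, at least 3 library SD high, with starting brightness within 5 such deviations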
# MrgX1 antag conf = human MrgX1 receptor antagonism, re-confirmation screen. shares compounds with MrgX1 antag. 2,300 tested, 19% active. remaining BAM8-22 calcium response % of control (active compounds read low), % at 10 µM. MrgX1-HEK293, BAM8-22 calcium flux, Fluo-4; active compounds read low;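 active = remaining agonist calcium response no higher than 100% minus 3 SD of agonist-only control wells, with starting fluorescence near control levels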;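 also: agonist BAM8-22 given at a near maximal EC90 to ECmax level; peak minus minimum fluorescence divided by baseline after agonist addition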
# HEK293 Ca flux = activity in parental HEK293 cells lacking MrgX1. 4,000 tested, 2% active. shares compounds with MrgX1 antag. fluorescence ratio F(max-min)/F0 at 10 µM. Fluo-4 calcium fluorescence, FDSS;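 active = duplicate-averaged calcium fluorescence ratio at least three times the standard deviation of buffer wells, a nonspecific response in parental cells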
# HEK293 Ca counter = MrgX1 allosteric activator counter-screen hit in parental HEK293 cells | 4,000 tested, 0.4% active | shares compounds with MrgX1 antag | parental HEK293 calcium flux, Fluo-4 fluorescence ratio; active compounds read high | fluorescence ratio F(max-min)/F0 at 10 µM;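 active = calcium fluorescence ratio, averaged over duplicates, at least 3 SD of the buffer-well ratio, meaning a nonspecific response in receptor-free cells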;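 also: untransfected parental HEK293 lacking MrgX1 used as counterscreen for MrgX1 allosteric activators; fluorescence change taken during the second addition on a kinetic imager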
# HEK293 Ca cntr2 = counter-screen for MrgX1 activators: effect in parental HEK293 cells | 4,000 tested, 8.7% active | fluorescence ratio F(max-min)/F0 at 10 µM | Fluo-4 calcium fluorescence (FDSS); active compounds read high | AID 624115 | shares compounds with MrgX1 antag;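 active = calcium fluorescence ratio at least three times the spread of buffer wells, meaning a non-specific response in parental cells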
# Numbers without * were called inactive; i = inactive; / = not tested or not shown. A selection: hits, their analogues and other compounds. The true share with any hit is near 3.8%.
SMILES,RGS4 inh,Hep lipid drop,MrgX1 antag,RGS4 act,MrgX1 allo act,MrgX1 agonist,RGS4 inh valid,M3R Ca ctr,RGS4 inh ctr2,others
CC(C)NC(=S)N/N=C/c1sc(N2CCCCC2)nc1-c1cccs1,i,33.3,i,i,i,i,/,/,/,
COc1cccc(C(C2=C(O)CC(C)(C)CC2=O)C2C(=O)CC(C)(C)CC2=O)c1 (stereo not drawn),i,-3.0,i,i,i,i,/,/,/,
COc1ccc(C(C[N+](=O)[O-])c2c(C)cc3ccccn23)c(OC)c1 (stereo not drawn),13.2*,-32.1,i,i,i,40.8*,i,i,i,
COCC1CCN(Cc2c(C(=O)N3CCc4ccccc4C3)nc3ccc(Cl)cn23)C1 (stereo not drawn),i,-23.7,i,i,i,i,/,/,/,
COC(=O)c1ccc(OC)c(OC)c1Cl,5.81*,15.4,i,i,i,i,5.5%*,i,i,
O=C1/C(=C\c2ccc(O)c(O)c2)SC(=S)N1Cc1ccccc1,13.9*,8.2,-12*,i,i,i,15.5%*,36.5%*,41.5%*,MrgX1 antag conf=i;HEK293 Ca flux=0.306*;HEK293 Ca counter=i;HEK293 Ca cntr2=i
CC(C)(C)c1ccc(COn2ccnc2)cc1,i,-0.9,i,i,i,i,/,/,/,
Clc1ccc(-c2csc(N/N=C\c3cccnc3)n2)cc1,i,12.4,i,i,i,i,/,65.0%*,i,
Cn1nc(C(F)(F)F)c(C(=O)Nc2cccc(Cl)c2)c1Cl,i,/,i,i,i,i,/,/,/,
COc1cccc(-c2nc(CS(=O)(=O)CC(=O)N3CCCCC3)c(C)o2)c1,i,-25.6,i,i,i,i,/,/,/,
COc1ccc(C(c2c(C)[nH]n(-c3ccccc3)c2=O)c2c(C)[nH]n(-c3ccccc3)c2=O)cc1OC,i,-5.0,i,i,i,i,/,i,i,
CCc1ccc(C2c3[nH]c4ccccc4c3CCN2C(=O)c2cc[n+]([O-])cc2)cc1 (stereo not drawn),i,7.4,i,i,i,i,/,/,/,
CCOC(=O)[C@@H]1[C@H]2COc3ccc(Br)cc3[C@H]2N2C(=O)N(c3ccc(F)cc3)C(=O)[C@]12C,i,6.9,i,i,i,i,/,/,/,
Cc1ccc2c(c1)c1c(n2C)C(C(N)=O)CCC1 (stereo not drawn),i,1.0,i,i,i,i,/,/,/,
CCOC(=O)[C@@H]1[C@H]2COc3ccccc3[C@@H]2N2C(=O)N(c3cccc(C)c3)C(=O)[C@]12C,i,-1.2,-5.8*,i,i,i,i,i,i,MrgX1 antag conf=i;HEK293 Ca flux=i;HEK293 Ca counter=i;HEK293 Ca cntr2=i
O=C(O)CCc1ccc(-c2ccc(Br)cc2)o1,i,/,i,i,i,i,/,i,i,
Cc1ccc(N2C(=O)/C(=C/c3cccnc3)SC2=S)cc1,i,-2.4,i,i,i,i,/,i,i,
CCN=C1SC(CC(N)=O)C(=O)N1CC (stereo not drawn),i,12.9,i,i,i,i,/,/,/,
CCCCn1c(SCC(=O)NCc2ccccc2)nc2ccc(N3CCOCC3)cc2c1=O,i,5.9,i,i,i,i,i,i,i,
Cc1c(C#N)c(O)n(CCO)c(=O)c1N=Nc1ccc2c(c1)COC2=O,5.24*,-0.7,i,i,i,i,i,i,18.0%*,
Cc1cc(C)nc(S/C=C/C(=O)c2ccccc2F)n1,5.8*,-16.2,i,i,i,i,5.0%*,i,i,
CCOC(=O)[C@@H]1[C@H]2COc3ccccc3[C@H]2N2C(=O)N(c3ccc(OC)cc3)C(=O)[C@]12C,i,-2.3,-6.32*,i,i,i,i,i,i,MrgX1 antag conf=i;HEK293 Ca flux=i;HEK293 Ca counter=i;HEK293 Ca cntr2=i
COc1cc(-c2cc(C(=O)N(C)Cc3ccccc3)c3ccccc3n2)cc(OC)c1OC,i,0.8,i,i,i,i,/,/,/,
Cc1ccc(-n2nc3c(=O)n(CC(=O)NCc4cccs4)nc(C)c3c2C)cc1,4.86*,18.6,i,i,i,i,i,i,i,
COCCn1c(C)cc(C2=NNC(=Nc3ccccc3)SC2)c1C,i,/,i,i,i,i,/,/,/,
CCOC(=O)C1=C(O)/C(=C\c2cccc(OC)c2)N=C1C,13.9*,/,i,i,i,31.8*,47.0%*,i,i,MrgX1 ag confirm=158.3%*;HEK293 Ca flux=i;HEK293 Ca counter=i;HEK293 Ca cntr2=i
Cc1cc(NS(=O)(=O)c2ccc(Nc3nc(-c4ccc(C)c(C)c4)cs3)cc2)no1,i,14.7,i,i,i,i,i,33.5%*,i,

# Source: PubChem BioAssay (several laboratories)
